Molecules are shown by their SMILES.

Data set [1] has as its system L5178Y. Briefly: Cytotoxicity against chemoresistant mouse L5178Y cells expressing human MDR1 gene after 72 hrs by MTT assay. The format is ADME, cell-based. An outline of the steps:
(§1)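 L5178Y parental and human MDR1-transfected mouse T-cell lymphoma cells grown in McCoy's 5A with 10% heat-inactivated horse serum at 37 °C, 5% CO2. Cells seeded at 1 × 10^5/mL and given 2-fold serial dilutions in duplicate wells for 72 h. MTT added for 4 h, then SDS overnight, OD 550 nm (ref 630). IC50 from curve fitting over three independent experiments. Selectivity index = IC50(PAR)/IC50(MDR).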
For orientation: Formazan colour is commonly taken as a measure of viable cells.

In data set [2] the target is T1, ATP-dependent translocase ABCB1 (Homo sapiens, UniProt P08183). Briefly: Inhibition of human Pgp-mediated rhodamine 123 efflux expressed in mouse L5178Y cells assessed as fluorescence activity ratio at 20 uM after 10 mins by flow cytometric analysis. The format is cell-based. In a few lines: (§2)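 PAR and MDR L5178Y cells at 2 × 10^6 cells/mL in serum-free McCoy's 5A, compound at 2 or 20 μM. Verapamil 22 μM as positive control, DMSO 2% as solvent control. After 10 min at room temperature, rhodamine-123 added (5.2 μM final) for 20 min at 37 °C. Cells washed twice, resuspended in PBS, and mean FL-1 of 20 000 cells read by flow cytometry. FAR = (MDR treated/untreated)/(PAR treated/untreated).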
A general note: A flow cytometer gives signals particle by particle.

Data set [3] concerns the target T1, ATP-dependent translocase ABCB1. The data set is described as follows: Inhibition of human Pgp expressed in mouse L5178Y cells assessed as potentiation of doxorubicin-induced cytotoxicity after 48 hrs by MTT assay. The format is cell-based. In a few lines: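 Checkerboard combination with doxorubicin (14.7–0.1 μM) across one axis and 2-fold dilutions of modifier on the other, at a fixed drug ratio. MDR L5178Y cells seeded at 2 × 10^5 cells/mL and incubated 48 h, growth read by MTT. Combination index from the Chou–Talalay median-effect equation at 50% inhibition, using the best combination ratio. CI <1 synergy, =1 additivity, >1 antagonism.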

In data set [4] the test system is L5178Y. The data set is described as follows: Cytotoxicity against chemosensitive mouse L5178Y cells after 72 hrs by MTT assay. The format is cell-based. In a few lines: as §1
Data set [5] deals with P-glycoprotein 1 / MDR1 (Homo sapiens). Briefly: Selectivity index, ratio of IC50 for chemosensitive mouse L5178Y cells to IC50 for chemoresistant mouse L5178Y cells expressing human MDR1 gene.
Data set [6] addresses T1, ATP-dependent translocase ABCB1. The data set is described as follows: Inhibition of human Pgp-mediated rhodamine 123 efflux expressed in mouse L5178Y cells assessed as fluorescence activity ratio at 2 uM after 10 mins by flow cytometric analysis. It is filed as cell-based. An outline of the steps:
as §2

Data set [7] has as its system L5178Y. The data set is described as follows: Toxicity against chemoresistant mouse L5178Y cells expressing human MDR1 gene at >40 uM after 10 mins by flow cytometric analysis. The format is cell-based. An outline of the steps:
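Toxicity during the rhodamine-123 accumulation assay, tested at 2, 20, 40 and 80 μM, was judged from shifts in flow-cytometric forward scatter and side scatter.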

The target of data set [8] is T1, ATP-dependent translocase ABCB1. The data set is described as follows: Inhibition of human Pgp-mediated rhodamine 123 efflux expressed in mouse L5178Y cells assessed as reversal of chemoresistance after 10 mins by flow cytometric analysis. It is filed as cell-based. An outline of the steps:
(§3)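 MDR L5178Y cells preincubated 10 min with compound, then loaded with rhodamine-123 (5.2 μM final) for 20 min at 37 °C and read by flow cytometry. The percentage of cells reverted to a chemosensitive phenotype was obtained by Overton cumulative histogram subtraction, channel by channel.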

The target of a further data set is P-gp (ABCB1) (Homo sapiens, UniProt P08183). The data set is described as follows: Inhibition of human Pgp expressed in mouse L5178Y cells assessed as reversal of chemoresistance at 20 uM after 10 mins by flow cytometric analysis. The format is cell-based. An outline of the steps:
as §3

T1 sequence (P08183 whole entry): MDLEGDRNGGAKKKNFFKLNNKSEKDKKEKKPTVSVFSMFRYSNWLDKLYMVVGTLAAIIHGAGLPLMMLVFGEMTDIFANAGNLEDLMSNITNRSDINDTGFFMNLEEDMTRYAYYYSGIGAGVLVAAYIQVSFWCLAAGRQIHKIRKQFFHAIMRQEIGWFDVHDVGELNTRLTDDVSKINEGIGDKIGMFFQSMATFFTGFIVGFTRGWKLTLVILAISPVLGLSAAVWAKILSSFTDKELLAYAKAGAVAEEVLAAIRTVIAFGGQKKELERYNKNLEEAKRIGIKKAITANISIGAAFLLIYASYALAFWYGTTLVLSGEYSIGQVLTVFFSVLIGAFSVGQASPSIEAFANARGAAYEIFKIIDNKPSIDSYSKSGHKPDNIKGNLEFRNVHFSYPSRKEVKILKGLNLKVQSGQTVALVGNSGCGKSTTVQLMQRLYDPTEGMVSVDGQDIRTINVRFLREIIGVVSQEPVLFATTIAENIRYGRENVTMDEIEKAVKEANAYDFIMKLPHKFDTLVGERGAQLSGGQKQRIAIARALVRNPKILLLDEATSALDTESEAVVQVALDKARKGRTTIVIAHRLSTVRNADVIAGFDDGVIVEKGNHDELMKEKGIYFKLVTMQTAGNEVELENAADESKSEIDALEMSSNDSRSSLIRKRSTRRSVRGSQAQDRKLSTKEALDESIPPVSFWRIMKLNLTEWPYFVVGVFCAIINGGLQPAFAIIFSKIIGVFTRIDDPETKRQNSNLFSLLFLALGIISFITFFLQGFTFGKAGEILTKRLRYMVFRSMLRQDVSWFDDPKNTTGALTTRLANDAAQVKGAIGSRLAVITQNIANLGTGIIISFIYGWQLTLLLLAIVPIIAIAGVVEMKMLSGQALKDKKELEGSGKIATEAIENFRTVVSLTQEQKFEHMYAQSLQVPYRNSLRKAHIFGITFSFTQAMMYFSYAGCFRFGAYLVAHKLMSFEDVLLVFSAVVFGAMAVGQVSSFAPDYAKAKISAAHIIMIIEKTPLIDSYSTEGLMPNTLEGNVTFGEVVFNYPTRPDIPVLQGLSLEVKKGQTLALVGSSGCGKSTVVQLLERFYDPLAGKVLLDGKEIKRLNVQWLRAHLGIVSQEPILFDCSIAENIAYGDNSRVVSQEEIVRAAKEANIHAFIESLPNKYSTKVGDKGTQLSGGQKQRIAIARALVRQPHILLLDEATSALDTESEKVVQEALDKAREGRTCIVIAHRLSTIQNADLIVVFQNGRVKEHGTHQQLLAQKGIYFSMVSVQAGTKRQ
P-gp (ABCB1), sequence (P08183 whole entry): as above

The IC50 is the point on the concentration scale where inhibition reaches its midpoint. Read a high IC50 as lower potency. With `CC(=O)O[C@H]1[C@@H](C)C[C@]2(OC(C)=O)C(=O)/C(C)=C/[C@@H]3[C@H](CC/C(C)=C/[C@@H]12)C3(C)C` [JOLKINOATE A], the IC50 in the data set with L5178Y [1] worked out at 60.4 µM; with L5178Y [4], 38.2 µM. The figures for the Ratio in data set [2] and in data set [6] were 33.76 and 1.16, respectively. In data set [3], the CI is listed as 0.18. In data set [5], the selectivity ratio stood at 0.6.

For `CCC(=O)O[C@H]1[C@@H](C)C[C@]2(OC(C)=O)C(=O)/C(C)=C/[C@@H]3[C@H](CC/C(C)=C/[C@@H]12)C3(C)C` [JOLKINOATE B], the IC50 with L5178Y [1] amounted to 22.2 µM; with L5178Y [4], 18.3 µM. Moreover, the Ratio is on record as 30.64 in [2] and 2.95 in [6]. The CI in data set [3] amounted to 0.34. The selectivity ratio in data set [5] is 0.8. In addition, the Activity result in the data set with L5178Y [7] is reported as “Toxic”.

On to `CCCC(=O)O[C@H]1[C@@H](C)C[C@]2(OC(C)=O)C(=O)/C(C)=C/[C@@H]3[C@H](CC/C(C)=C/[C@@H]12)C3(C)C` [JOLKINOATE C], for which the results for the IC50 in the data set on L5178Y [1] and in the data set on L5178Y [4] were 26.8 µM and 24 µM, respectively. Further, the Ratio is recorded as 107.89 in data set [2] and 5.15 in data set [6]. In [3], the CI came to 0.39. Besides, in data set [5], the selectivity ratio was 0.9. In addition, the Activity result in the data set with L5178Y [7] is recorded as “Toxic”.

For the molecule `CCCCCCCCCCCC(=O)O[C@H]1[C@@H](C)C[C@]2(OC(C)=O)C(=O)/C(C)=C/[C@@H]3[C@H](CC/C(C)=C/[C@@H]12)C3(C)C` [JOLKINOATE D], the results for the IC50 in the data set on L5178Y [1] and with L5178Y [4] were 60.3 µM and 38.7 µM, respectively. Also, the Ratio was 25.69 in data set [2] and 1.74 in data set [6]. Moreover, the CI in data set [3] is recorded as 2.02. For the same molecule, the selectivity ratio in [5] stood at 0.6.

As to `CCCC(C)C(=O)O[C@H]1[C@@H](C)C[C@]2(OC(C)=O)C(=O)/C(C)=C/[C@@H]3[C@H](CC/C(C)=C/[C@@H]12)C3(C)C` (stereo not given in full) [JOLKINOATE E], the IC50 in the data set with L5178Y [1] is 18.8 µM; in the data set with L5178Y [4], 17.2 µM. Moreover, the Ratio in data set [2] is on record as 12.13; in [6], 7.14. Also, in data set [3], the CI is 0.23. In addition, the selectivity ratio in data set [5] is 0.9. The Activity result in the data set on L5178Y [7] is reported as “Toxic”.

Turning to `CCC(CC)C(=O)O[C@H]1[C@@H](C)C[C@]2(OC(C)=O)C(=O)/C(C)=C/[C@@H]3[C@H](CC/C(C)=C/[C@@H]12)C3(C)C` [JOLKINOATE F], the IC50 in the data set on L5178Y [1] was 14.7 µM; in the data set with L5178Y [4], 14.3 µM. Further, the Ratio was 77.25 in data set [2] and 4.99 in [6]. Further, the CI in [3] stood at 0.25. Besides, in data set [5], the selectivity ratio was found to be 1. In addition, the Activity entry in the data set on L5178Y [7] is on record as “Toxic”.

On to `CCCCC(CC)C(=O)O[C@H]1[C@@H](C)C[C@]2(OC(C)=O)C(=O)/C(C)=C/[C@@H]3[C@H](CC/C(C)=C/[C@@H]12)C3(C)C` (stereo not given in full) [JOLKINOATE G], for which the 50% inhibitory concentration (IC50) in the data set with L5178Y [1] is 48.9 µM; in the data set with L5178Y [4], 20.6 µM. Besides, the figures for the Ratio in data set [2] and in data set [6] were 52.66 and 10.55, respectively. The CI in [3] worked out at 0.31. In [5], the selectivity ratio was 0.4. In addition, the Activity result in the data set on L5178Y [7] was “Toxic”.

The inhibition is how much of the control response was suppressed. `CC(=O)O[C@]12C[C@H](C)[C@H](OC(=O)c3ccccc3)[C@@H]1/C=C(\C)CC[C@H]1[C@@H](/C=C(\C)C2=O)C1(C)C` [JOLKINOATE I]: the IC50 in the data set on L5178Y [1] is 33.1 µM; with L5178Y [4] it was 34.7 µM. Besides, the Ratio in data set [2] is given as 84.22; in data set [6], 24.15. In [3], the CI stood at 0.35. Also, the “inhibition (INH)” value in data set [8] is reported as “Dose-dependent effect”. At P-gp (ABCB1), the inhibition at 10 min, 20 µM turned out to be 70.2%. In addition, the selectivity ratio in data set [5] was found to be 1.

For `CC(=O)O[C@]12C[C@H](C)[C@H](OC(=O)c3ccc(C)cc3)[C@@H]1/C=C(\C)CC[C@H]1[C@@H](/C=C(\C)C2=O)C1(C)C` [JOLKINOATE J], the values for the concentration for half-maximal inhibition (IC50) with L5178Y [1] and with L5178Y [4] were 45.1 µM and 41.2 µM, respectively. In addition, the values for the Ratio in [2] and in data set [6] were 56.88 and 21.11, respectively. Also, the CI in data set [3] is 0.26. The “inhibition (INH)” value in data set [8] is listed as “Dose-dependent effect”. In addition, the selectivity ratio in data set [5] came to 0.9.

In the case of `COc1ccc(C(=O)O[C@H]2[C@@H](C)C[C@]3(OC(C)=O)C(=O)/C(C)=C/[C@@H]4[C@H](CC/C(C)=C/[C@@H]23)C4(C)C)cc1` [JOLKINOATE K], the values for the IC50 with L5178Y [1] and in the data set with L5178Y [4] were 32.7 µM and 21.7 µM, respectively. The figures for the Ratio in data set [2] and in data set [6] were 109.17 and 28.09, respectively. In addition, in data set [3], the CI is on record as 0.3. The “inhibition (INH)” value in data set [8] is on record as “Dose-dependent effect”. In addition, the inhibition at 10 min, 20 µM at P-gp (ABCB1) was determined as 95%. Moreover, the selectivity ratio in [5] worked out at 0.7.

On to `CC(=O)O[C@]12C[C@H](C)[C@H](OC(=O)c3cccc(C(F)(F)F)c3)[C@@H]1/C=C(\C)CC[C@H]1[C@@H](/C=C(\C)C2=O)C1(C)C` [JOLKINOATE L], for which the IC50 in the data set with L5178Y [1] amounted to 52.6 µM; in the data set on L5178Y [4], 44 µM. The Ratio was found to be 28.66 in data set [2] and 9.32 in [6]. Also, in [3], the CI turned out to be 0.27. Further, the selectivity ratio in [5] is 0.8.

Take `CC(=O)O[C@]12C[C@H](C)[C@H](OS(=O)(=O)c3ccccc3)[C@@H]1/C=C(\C)CC[C@H]1[C@@H](/C=C(\C)C2=O)C1(C)C` [JOLKINOATE M]: the IC50 with L5178Y [1] was found to be 15 µM; in the data set with L5178Y [4] it was 12.1 µM. For the same molecule, the Ratio in [2] is 52.77; in [6] it was 16.06. Moreover, the CI in [3] was 0.21. Also, the “inhibition (INH)” value in data set [8] is given as “Dose-dependent effect”. Also, the selectivity ratio in data set [5] came to 0.8.

As to `C/C1=C\[C@H]2[C@@H](O)[C@@H](C)C[C@]2(O)C(=O)/C(C)=C/[C@@H]2[C@H](CC1)C2(C)C` [JOLKINODIOL], the IC50 in the data set with L5178Y [1] was 48.9 µM; in the data set with L5178Y [4], 36.4 µM. Also, the values for the Ratio in data set [2] and in data set [6] were 3.38 and 0.84, respectively. Besides, the CI in data set [3] came to 0.65. Also, in data set [5], the selectivity ratio came to 0.7.

`CC(=O)O[C@]12C[C@H](C)[C@H](O)[C@@H]1/C=C(\C)CC[C@H]1[C@@H](/C=C(\C)C2=O)C1(C)C` [JOLKINOL D]: the IC50 in the data set with L5178Y [1] came out at 99.7 µM; in the data set with L5178Y [4], 89.9 µM. Further, the Ratio in [2] is reported as 0.92; in [6] it was 0.79. Also, the CI in data set [3] turned out to be 0.26. Further, the selectivity ratio in [5] was 0.9.

The values are drawn from ChEMBL document CHEMBL2311385, “Enhancing macrocyclic diterpenes as multidrug-resistance reversers: structure-activity studies on jolkinol D derivatives” (J Med Chem, 2013).
